ChEMBL document CHEMBL4610039, “Design, synthesis and apoptosis-related antiproliferative activities of chelidonine derivatives” (Bioorg Med Chem Lett, 2020)
Active and inactive are the calls of the source. The calls are words filed in the database; no cut-off is given here.

How the values were obtained:
K562 [1] = assay: Induction of morphological changes in human K562 cells assessed as nuclear rupture at 0.55 to 2.20 uM after 48 hrs by Hoechst 33258 staining based fluorescence microscopic analysis; type: functional, cell-based
How it was run: (§1)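 After 48 h exposure at 0, 0.55, 1.10 or 2.20 μM, K562 cells were stained with Hoechst 33258. Nuclear morphology, including chromatin aggregation and nuclear rupture, was examined by fluorescence microscopy.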

K562 [2] = assay: Induction of morphological changes in human K562 cells assessed as chromatin aggregation at 0.55 to 2.20 uM after 48 hrs by Hoechst 33258 staining based fluorescence microscopic analysis; type: functional, cell-based; how it was run: as §1
K562 [3] = assay: Induction of apoptosis in human K562 cells assessed as reduction in catalase protein expression after 24 hrs by chemiluminescence based protein array analysis; type: functional, cell-based
How it was run: (§2)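 K562 cells were treated for 24 h, then proteins were extracted and run on a human apoptosis protein array. Chemiluminescent signals were detected with a digital imaging system.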

K562 [4] = assay: Induction of mitochondrial membrane potential loss in human K562 cells assessed as cell population with intact mitochondrial membrane potential at 1.10 uM after 48 hrs by JC1 staining-based flow cytometry analysis (reference value: 92.94%); type: functional
[5] = Drug metabolism assessed as nitric oxide release after 210 mins; type: physicochemical; details: 3.5 h
How it was run: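 NO released from the NO-donating derivatives was measured over time up to 210 min by Griess assay.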

K562 [6] = assay: Induction of mitochondrial membrane potential loss in human K562 cells assessed as cell population with intact mitochondrial membrane potential at 0.55 uM after 48 hrs by JC1 staining-based flow cytometry analysis (reference value: 92.94%); type: functional
K562 [7] = assay: Induction of apoptosis in human K562 cells assessed as early apoptotic cells at 0.55 uM after 48 hrs by annexin V-FITC/propidium iodide staining based flow cytometry (reference value: 2.23%); type: functional
K562 [8] = assay: Induction of apoptosis in human K562 cells assessed as late apoptotic cells at 1.10 uM after 48 hrs by annexin V-FITC/propidium iodide staining based flow cytometry (reference value: 0.73%); type: functional
K562 [9] = assay: Induction of apoptosis in human K562 cells assessed as reduction in survivin level after 24 hrs by chemiluminescence based protein array analysis; type: functional, cell-based; how it was run: as §2
K562 [10] = assay: Induction of mitochondrial membrane potential loss in human K562 cells assessed as cell population with mitochondrial membrane potential collapse at 2.20 uM after 48 hrs by JC1 staining-based flow cytometry analysis (reference value: 7.04%); type: functional
K562 [11] = assay: Induction of cell cycle arrest in human K562 cells assessed as accumulation at S phase at 0.55 uM after 72 hrs by propidium iodide staining based flow cytometry (reference value: 35.68%); type: functional
How it was run: (§3)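 For cell cycle, K562 cells were treated 72 h at 0, 0.55, 1.10 or 2.20 μM, with a solvent control. Cells were stained with PI and G1, S and G2/M fractions determined by flow cytometry.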

K562 [12] = assay: Induction of apoptosis in human K562 cells assessed as viable cells at 1.10 uM after 48 hrs by annexin V-FITC/propidium iodide staining based flow cytometry (reference value: 96.26%); type: functional; details: K562, 48 h, read-out: Activity
K562 [13] = assay: Induction of cell cycle arrest in human K562 cells assessed as accumulation at G2/M phase at 2.20 uM after 72 hrs by propidium iodide staining based flow cytometry (reference value: 8.19%); type: functional; how it was run: as §3
K562 [14] = assay: Induction of apoptosis in human K562 cells assessed as necrotic cells at 0.55 uM after 48 hrs by annexin V-FITC/propidium iodide staining based flow cytometry (reference value: 0.78%); type: functional
K562 [15] = assay: Induction of cell cycle arrest in human K562 cells assessed as accumulation at G2/M phase at 0.55 uM after 72 hrs by propidium iodide staining based flow cytometry (reference value: 8.19%); type: functional; how it was run: as §3
K562 [16] = assay: Induction of apoptosis in human K562 cells assessed as early apoptotic cells at 2.20 uM after 48 hrs by annexin V-FITC/propidium iodide staining based flow cytometry (reference value: 2.23%); type: functional
K562 [17] = assay: Induction of cell cycle arrest in human K562 cells assessed as accumulation at S phase after 72 hrs by propidium iodide staining based flow cytometry; type: functional; how it was run: as §3
K562 [18] = assay: Induction of apoptosis in human K562 cells assessed as necrotic cells at 2.20 uM after 48 hrs by annexin V-FITC/propidium iodide staining based flow cytometry (reference value: 0.78%); type: functional
K562 [19] = assay: Induction of apoptosis in human K562 cells assessed as reduction in bcl-xl protein expression after 24 hrs by chemiluminescence based protein array analysis; type: functional, cell-based; how it was run: as §2
K562 [20] = assay: Induction of apoptosis in human K562 cells assessed as late apoptotic cells at 2.20 uM after 48 hrs by annexin V-FITC/propidium iodide staining based flow cytometry (reference value: 0.73%); type: functional
K562 [21] = assay: Induction of apoptosis in human K562 cells assessed as early apoptotic cells at 1.10 uM after 48 hrs by annexin V-FITC/propidium iodide staining based flow cytometry (reference value: 2.23%); type: functional
K562 [22] = assay: Induction of apoptosis in human K562 cells assessed as late apoptotic cells at 0.55 uM after 48 hrs by annexin V-FITC/propidium iodide staining based flow cytometry (reference value: 0.73%); type: functional
K562 [23] = assay: Induction of apoptosis in human K562 cells assessed as reduction in claspin level after 24 hrs by chemiluminescence based protein array analysis; type: functional, cell-based; how it was run: as §2
K562 [24] = assay: Induction of mitochondrial membrane potential loss in human K562 cells assessed as cell population with intact mitochondrial membrane potential at 2.20 uM after 48 hrs by JC1 staining-based flow cytometry analysis (reference value: 92.94%); type: functional
MCF7 = assay: Antiproliferative activity against human MCF7 cells assessed as reduction in cell growth after 72 hrs by MTT assay; type: functional, cell-based; details: MCF7, 72 h
How it was run: (§4)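 Human HepG2, MCF-7, HCT-116 and K562 tumour cells plus normal L-02 hepatocytes and PBMCs were exposed to compounds for 72 h and growth was read by MTT. 5-Fu served as positive control. IC50 is the concentration inhibiting 50% of cell growth, given as mean ± standard deviation of three independent experiments.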

K562 [25] = assay: Induction of apoptosis in human K562 cells assessed as necrotic cells at 1.10 uM after 48 hrs by annexin V-FITC/propidium iodide staining based flow cytometry (reference value: 0.78%); type: functional
K562 [26] = assay: Induction of cell cycle arrest in human K562 cells assessed as accumulation at S phase at 1.10 uM after 72 hrs by propidium iodide staining based flow cytometry (reference value: 35.68%); type: functional; how it was run: as §3
K562 [27] = assay: Induction of mitochondrial membrane potential loss in human K562 cells assessed as cell population with mitochondrial membrane potential collapse at 1.10 uM after 48 hrs by JC1 staining-based flow cytometry analysis (reference value: 7.04%); type: functional
K562 [28] = assay: Induction of cell cycle arrest in human K562 cells assessed as accumulation at G1 phase at 0.55 uM after 72 hrs by propidium iodide staining based flow cytometry (reference value: 56.13%); type: functional; how it was run: as §3
L02 = assay: Antiproliferative activity against human L02 cells assessed as reduction in cell growth after 72 hrs by MTT assay; type: functional, cell-based; details: L02, 72 h; how it was run: as §4
K562 [29] = assay: Induction of cell cycle arrest in human K562 cells assessed as accumulation at G2/M phase at 1.10 uM after 72 hrs by propidium iodide staining based flow cytometry (reference value: 8.19%); type: functional; how it was run: as §3

- Drug metabolism [5]: 30 µM
- IC50 (MCF7): 6.9 µM
Structure (SMILES): CN1Cc2c(ccc3c2OCO3)[C@H]2[C@@H](OC(=O)CCCC(=O)OCC#CCOc3no[n+]([O-])c3S(=O)(=O)c3ccccc3)Cc3cc4c(cc3[C@H]21)OCO4
- Activity (K562 [1]): Active
- Activity (K562 [2]): Active
- Activity (K562 [3]): Active
- Activity (K562 [4]): 71.34%
- Activity (K562 [6]): 80.71%
- Activity (K562 [7]): 6.49%
- Activity (K562 [8]): 2.39%
- Activity (K562 [9]): Active
- Activity (K562 [10]): 51.15%
- Activity (K562 [11]): 41.89%
- viability at 1.1 µM (K562 [12]): 80.5%
- Activity (K562 [13]): 7.87%
- Activity (K562 [14]): 1.69%
- Activity (K562 [15]): 10.28%
- Activity (K562 [16]): 24.84%
- Activity (K562 [17]): Dose-dependent effect
- Activity (K562 [18]): 1.16%
- Activity (K562 [19]): Active
- Activity (K562 [20]): 28.97%
- Activity (K562 [21]): 16.46%
- Activity (K562 [22]): 3.47%
- Activity (K562 [23]): Active
- Activity (K562 [24]): 48.85%
- Activity (K562 [25]): 0.66%
- Activity (K562 [26]): 52.04%
- Activity (K562 [27]): 28.66%
- Activity (K562 [28]): 47.82%
- IC50 (L02): 6.04 µM
- Activity (K562 [29]): 6.69%
